Measurements from ChEMBL document CHEMBL4689842, “EUbOPEN Chemogenomics Library wave 1” (2021).

Test system: Fibroblast
Assay: Multiplex assay against human fibroblast
Type: toxicity, cell-based
Summary of the method: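 At seeding, live cells were stained with Hoechst33342, BioTracker Green Microtubule Cytoskeleton Dye, MitoTracker Red and Annexin V Alexa Fluor 680. After compound addition they were imaged on a CQ1 microscope at 37°C and 5% CO2, and CellPathfinder machine-learning gating sorted them into Hoechst high-intensity objects or normal cells, with normal cells further split into healthy, pyknosed or fragmented nuclei and pyknosed cells into mitotic or apoptotic. Tubulin, mitochondrial-mass and membrane-permeability phenotypes are given as per cents of cells with healthy nuclei.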

[1] = 12 h, 1 µM, compound concentration 1 uM, replicate 1
[2] = 12 h, 1 µM, compound concentration 1 uM, replicate 2
[3] = 12 h, 10 µM, compound concentration 10 uM, replicate 1
[4] = 12 h, 10 µM, compound concentration 10 uM, replicate 2
[5] = 24 h, 1 µM, compound concentration 1 uM, replicate 1
[6] = 24 h, 1 µM, compound concentration 1 uM, replicate 2
[7] = 24 h, 10 µM, compound concentration 10 uM, replicate 1
[8] = 24 h, 10 µM, compound concentration 10 uM, replicate 2
[9] = 48 h, 1 µM, compound concentration 1 uM, replicate 1
[10] = 48 h, 1 µM, compound concentration 1 uM, replicate 2
[11] = 48 h, 10 µM, compound concentration 10 uM, replicate 1
[12] = 48 h, 10 µM, compound concentration 10 uM, replicate 2

O=C1NCN(c2ccccc2)C12CCN(CCCOc1ccc(F)cc1)CC2 [SPIRAMIDE]
Population Apoptotic (%) [1]: 75%
Population Fragmented Nuclei (%) [1]: 40%
Population Healthy Nuclei (%) [1]: 31%
Population Hoechst High Intensity Objects (%) [1]: 15%
Population Membrane Permeable-Phenotype (%) [1]: 22%
Population Mitochondria Different-Phenotype (%) [1]: 11%
Population Mitotic Cells (%) [1]: 24%
Population Normal (%) [1]: 84%
Population Pyknosed Nuclei (%) [1]: 28%
Population Tubulin-Different-Phenotype (%) [1]: 33%
Total Cell Count [1]: 136
Population Apoptotic (%) [2]: 0%
Population Fragmented Nuclei (%) [2]: 10%
Population Healthy Nuclei (%) [2]: 88%
Population Hoechst High Intensity Objects (%) [2]: 7%
Population Membrane Permeable-Phenotype (%) [2]: 0%
Population Mitochondria Different-Phenotype (%) [2]: 10%
Population Mitotic Cells (%) [2]: 100%
Population Normal (%) [2]: 92%
Population Pyknosed Nuclei (%) [2]: 1%
Population Tubulin-Different-Phenotype (%) [2]: 6%
Total Cell Count [2]: 74
Population Apoptotic (%) [3]: 66%
Population Fragmented Nuclei (%) [3]: 25%
Population Healthy Nuclei (%) [3]: 44%
Population Hoechst High Intensity Objects (%) [3]: 13%
Population Membrane Permeable-Phenotype (%) [3]: 6%
Population Mitochondria Different-Phenotype (%) [3]: 54%
Population Mitotic Cells (%) [3]: 33%
Population Normal (%) [3]: 86%
Population Pyknosed Nuclei (%) [3]: 30%
Population Tubulin-Different-Phenotype (%) [3]: 82%
Total Cell Count [3]: 162
Population Apoptotic (%) [4]: 50%
Population Fragmented Nuclei (%) [4]: 3%
Population Healthy Nuclei (%) [4]: 88%
Population Hoechst High Intensity Objects (%) [4]: 8%
Population Membrane Permeable-Phenotype (%) [4]: 2%
Population Mitochondria Different-Phenotype (%) [4]: 27%
Population Mitotic Cells (%) [4]: 50%
Population Normal (%) [4]: 91%
Population Pyknosed Nuclei (%) [4]: 7%
Population Tubulin-Different-Phenotype (%) [4]: 12%
Total Cell Count [4]: 91
Population Apoptotic (%) [5]: 57%
Population Fragmented Nuclei (%) [5]: 31%
Population Healthy Nuclei (%) [5]: 45%
Population Hoechst High Intensity Objects (%) [5]: 13%
Population Membrane Permeable-Phenotype (%) [5]: 25%
Population Mitochondria Different-Phenotype (%) [5]: 5%
Population Mitotic Cells (%) [5]: 42%
Population Normal (%) [5]: 86%
Population Pyknosed Nuclei (%) [5]: 22%
Population Tubulin-Different-Phenotype (%) [5]: 44%
Total Cell Count [5]: 132
Population Apoptotic (%) [6]: 0%
Population Fragmented Nuclei (%) [6]: 7%
Population Healthy Nuclei (%) [6]: 89%
Population Hoechst High Intensity Objects (%) [6]: 6%
Population Membrane Permeable-Phenotype (%) [6]: 2%
Population Mitochondria Different-Phenotype (%) [6]: 7%
Population Mitotic Cells (%) [6]: 100%
Population Normal (%) [6]: 93%
Population Pyknosed Nuclei (%) [6]: 3%
Population Tubulin-Different-Phenotype (%) [6]: 7%
Total Cell Count [6]: 76
Population Apoptotic (%) [7]: 70%
Population Fragmented Nuclei (%) [7]: 20%
Population Healthy Nuclei (%) [7]: 60%
Population Hoechst High Intensity Objects (%) [7]: 16%
Population Membrane Permeable-Phenotype (%) [7]: 10%
Population Mitochondria Different-Phenotype (%) [7]: 44%
Population Mitotic Cells (%) [7]: 29%
Population Normal (%) [7]: 83%
Population Pyknosed Nuclei (%) [7]: 18%
Population Tubulin-Different-Phenotype (%) [7]: 85%
Total Cell Count [7]: 177
Population Apoptotic (%) [8]: 27%
Population Fragmented Nuclei (%) [8]: 3%
Population Healthy Nuclei (%) [8]: 78%
Population Hoechst High Intensity Objects (%) [8]: 6%
Population Membrane Permeable-Phenotype (%) [8]: 2%
Population Mitochondria Different-Phenotype (%) [8]: 21%
Population Mitotic Cells (%) [8]: 72%
Population Normal (%) [8]: 93%
Population Tubulin-Different-Phenotype (%) [8]: 10%
Total Cell Count [8]: 118
Population Apoptotic (%) [9]: 60%
Population Fragmented Nuclei (%) [9]: 36%
Population Healthy Nuclei (%) [9]: 45%
Population Hoechst High Intensity Objects (%) [9]: 14%
Population Membrane Permeable-Phenotype (%) [9]: 32%
Population Mitochondria Different-Phenotype (%) [9]: 5%
Population Mitotic Cells (%) [9]: 40%
Population Normal (%) [9]: 85%
Population Pyknosed Nuclei (%) [9]: 17%
Population Tubulin-Different-Phenotype (%) [9]: 34%
Total Cell Count [9]: 133
Population Apoptotic (%) [10]: 0%
Population Fragmented Nuclei (%) [10]: 15%
Population Healthy Nuclei (%) [10]: 83%
Population Hoechst High Intensity Objects (%) [10]: 5%
Population Membrane Permeable-Phenotype (%) [10]: 13%
Population Mitochondria Different-Phenotype (%) [10]: 0%
Population Mitotic Cells (%) [10]: 100%
Population Normal (%) [10]: 94%
Population Pyknosed Nuclei (%) [10]: 0%
Population Tubulin-Different-Phenotype (%) [10]: 36%
Total Cell Count [10]: 137
Population Apoptotic (%) [11]: 69%
Population Fragmented Nuclei (%) [11]: 31%
Population Healthy Nuclei (%) [11]: 59%
Population Hoechst High Intensity Objects (%) [11]: 22%
Population Membrane Permeable-Phenotype (%) [11]: 3%
Population Mitochondria Different-Phenotype (%) [11]: 47%
Population Mitotic Cells (%) [11]: 30%
Population Normal (%) [11]: 77%
Population Pyknosed Nuclei (%) [11]: 9%
Population Tubulin-Different-Phenotype (%) [11]: 80%
Total Cell Count [11]: 186
Population Apoptotic (%) [12]: 50%
Population Healthy Nuclei (%) [12]: 64%
Population Hoechst High Intensity Objects (%) [12]: 9%
Population Membrane Permeable-Phenotype (%) [12]: 8%
Population Mitochondria Different-Phenotype (%) [12]: 2%
Population Mitotic Cells (%) [12]: 50%
Population Normal (%) [12]: 90%
Population Pyknosed Nuclei (%) [12]: 3%
Population Tubulin-Different-Phenotype (%) [12]: 29%
Total Cell Count [12]: 123
